Measured values pooled from the literature.
Compare with care: the assays were run in different laboratories.
Cell line: A549
Read-out: cell growth or viability

Structure (SMILES) | method | tested at | inhibition
O=C(N/N=C1\C(=O)N(c2ccccc2)c2ccccc21)c1cc2ccccc2[nH]1 | – | 30 µM | 98.5%
O=C(CN1C(=O)/C(=C/c2ccc(Cl)cc2)SC1=S)Nc1ccccc1 | MTT | 10 µM | 36.7%
COc1cc2ncnc(NN=C3C(=O)Nc4ccc(C)cc43)c2cc1OC | – | 30 µM | 20.5%
O=C1Nc2ccc(Cl)cc2/C1=N/NC(=O)c1cc2ccccc2[nH]1 | – | 30 µM | 60.6%
COc1cc(CNC(=O)CCCC/C=C/C(C)C)ccc1O | SRB | 10 µM | 0%
COc1cc2ncnc(NN=C3C(=O)Nc4ccc(F)cc43)c2cc1OC | – | 10 µM | 7.1%
CN1C(=O)/C(=N\NC(=O)c2cc3ccccc3[nH]2)c2cc(Br)ccc21 | – | 30 µM | 97.4%
Cc1ccc2c(c1)C(=NNc1nc3ccccc3n(C)c1=O)C(=O)N2 | – | 30 µM | 68.8%
O=C(CN1C(=O)/C(=C/c2cccc(F)c2)SC1=S)Nc1ccccc1 | MTT | 10 µM | 26.1%
O=C1Nc2ccc(Br)cc2/C1=N/NC(=O)c1cc2ccccc2[nH]1 | – | 30 µM | 77%
Cc1ccc2c(c1)C(=NNc1nnc(Cc3ccccc3)c3ccccc13)C(=O)N2 | – | 30 µM | 85%
O=C(CN1C(=O)/C(=C/c2cccc(Br)c2)SC1=S)Nc1ccccc1 | MTT | 10 µM | 25.8%
COc1ccc2c(c1)/C(=N/NC(=O)c1cc3ccccc3[nH]1)C(=O)N2 | – | 30 µM | 85.3%
O=C(CN1C(=O)/C(=C/c2ccc([N+](=O)[O-])cc2)SC1=S)Nc1ccccc1 | MTT | 10 µM | 24.4%
Cc1c(-c2cccc(C(F)(F)F)c2)sc2[nH]c(=O)n([C@H](C)c3cccc4ccccc34)c(=O)c12 | – | 10 µM | > 80%
COc1ccc(-c2nc(NN=C3C(=O)Nc4ccc(Br)cc43)c3ccccc3n2)cc1OC | – | 10 µM | 77.1%
O=C(CN1C(=O)/C(=C/c2ccncc2)SC1=S)Nc1ccccc1 | MTT | 10 µM | 25.9%
O=C1Nc2ccc(F)cc2/C1=N/NC(=O)c1cc2ccccc2[nH]1 | – | 30 µM | 6.9%
COc1cc2ncnc(NN=C3C(=O)Nc4ccccc43)c2cc1OC | – | 30 µM | 32.9%
COc1ccccc1/C=C1\SC(=S)N(CC(=O)Nc2ccccc2)C1=O | MTT | 10 µM | 38.3%
